{"source": "ChEMBL document CHEMBL5705901", "about": "“Exploiting selective BCL-2 family inhibitors to dissect cell survival dependencies and define improved strategies for cancer therapy” (Sci Transl Med, 2015)", "key": {"MDA-MB-231": {"tested_on": "MDA-MB-231", "assay": "Antitumor activity against LC3 positive human MDA-MB-231 cells xenografted in SCID mouse assessed as maximum tumor growth inhibition at 25 mg/kg, po administered daily for 14 days relative to control", "assay_type": "functional", "conditions": "MDA-MB-231, 336 h, time 14 day, read-out: TGI", "summary_of_the_method": "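MDA-MB-231 LC3 metastatic breast cancer xenograft, 10 mice per group, with a vehicle control. Dosing: oral agent 25 mg/kg daily for 14 days; docetaxel 7.5 mg/kg iv once; combination gives both regimens. Mean tumor volumes tracked. TGImax = 100(1 − Tv/Cv) from mean treated vs control volumes. TGD = 100(T/C − 1) from median times to reach 1 cm3.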"}, "NCI-H747 [1]": {"tested_on": "NCI-H747", "assay": "Antitumor activity against human NCI-H747 cells xenografted in po dosed SCID-bg mouse assessed as maximum tumor growth inhibition relative to control", "assay_type": "functional"}, "[2]": {"assay": "Toxicity in po dosed SCID mouse assessed as tolerance", "assay_type": "organism-based", "conditions": "in vivo"}, "[3]": {"assay": "Toxicity in po dosed SCID-bg mouse assessed as body weight loss relative to control", "assay_type": "organism-based", "conditions": "in vivo"}, "NCI-H747 [4]": {"tested_on": "NCI-H747", "assay": "Antitumor activity against human NCI-H747 cells xenografted in po dosed SCID-bg mouse assessed as tumor growth delay relative to control", "assay_type": "functional", "summary_of_the_method": "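Tumor volume-based endpoints. TGD = 100(T/C − 1), where T and C are the median times for the treated and control groups to reach 1 cm3. Groups were five mice for NCI-H747 and OVCAR-5 and eight for NCI-H358. Docetaxel was given intravenously and the test agent orally.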"}, "ZR-75-1 [5]": {"tested_on": "ZR-75-1", "assay": "Induction of apoptosis in human ZR-75-1 cells assessed as increase in caspase cleavage incubated for 48 hrs in presence of docetaxel by immunoblot analysis", "assay_type": "functional, cell-based"}, "ZR-75-1 [6]": {"tested_on": "ZR-75-1", "assay": "Induction of apoptosis in human ZR-75-1 cells assessed as poly(ADP-ribose) polymerase cleavage incubated for 48 hrs in presence of docetaxel by immunoblot analysis", "assay_type": "functional, cell-based"}, "ZR-75-1 [7]": {"tested_on": "ZR-75-1", "assay": "Induction of apoptosis in human ZR-75-1 cells assessed as accumulation of cells with sub-G0-G1 DNA content at 1 uM incubated for 48 hrs in presence of docetaxel by flow cytometric analysis", "assay_type": "functional, cell-based"}, "MDA-MB-453": {"tested_on": "MDA-MB-453", "assay": "Induction of apoptosis in human MDA-MB-453 cells assessed as accumulation of cells with sub-G0-G1 DNA content at 1 uM incubated for 48 hrs in presence of docetaxel by flow cytometric analysis", "assay_type": "functional, cell-based"}, "BT-474": {"tested_on": "BT-474", "assay": "Induction of apoptosis in human BT-474 cells assessed as accumulation of cells with sub-G0-G1 DNA content at 1 uM incubated for 48 hrs in presence of docetaxel by flow cytometric analysis", "assay_type": "functional, cell-based"}, "SK-BR-3": {"tested_on": "SK-BR-3", "assay": "Induction of apoptosis in human SK-BR-3 cells assessed as accumulation of cells with sub-G0-G1 DNA content at 1 uM incubated for 48 hrs in presence of docetaxel by flow cytometric analysis", "assay_type": "functional, cell-based"}, "HCC38": {"tested_on": "HCC38", "assay": "Induction of apoptosis in human HCC38 cells assessed as accumulation of cells with sub-G0-G1 DNA content at 1 uM incubated for 48 hrs in presence of docetaxel by flow cytometric analysis", "assay_type": "functional, cell-based"}, "MDA-MB-175-VII": {"tested_on": "MDA-MB-175-VII", "assay": "Induction of apoptosis in human MDA-MB-175-VII cells assessed as accumulation of cells with sub-G0-G1 DNA content at 1 uM incubated for 48 hrs in presence of docetaxel by flow cytometric analysis", "assay_type": "functional, cell-based"}, "NCI-H146 [8]": {"tested_on": "NCI-H146", "assay": "Induction of apoptosis in Bcl-xl dependent human NCI-H146 cells assessed as cytochrome C release from mitochondria at 0.1 to 1000 nM incubated for 4 hrs by immunoblot analysis", "assay_type": "functional, cell-based", "conditions": "dose 0.1-1000 nM", "summary_of_the_method": "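NCI-H146 cells were treated for 4 h with increasing concentrations. Mitochondrial and cytosolic fractions were separated, and cytochrome c in each was determined by immunoblotting.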"}, "NCI-H146 [9]": {"tested_on": "NCI-H146", "assay": "Induction of apoptosis in Bcl-xl dependent human NCI-H146 cells assessed as caspase 3/7 activation at 1 to 667 nM incubated for 4 hrs by immunoblot analysis", "assay_type": "functional, cell-based", "conditions": "dose 1-667 nM", "summary_of_the_method": "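NCI-H146 cells were incubated with increasing concentrations for 4 h, and caspase-3/7 activation was measured. Values are the mean of triplicate experiments ± SD.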"}, "LXFL 529": {"tested_on": "LXFL 529", "assay": "Synergistic antiproliferative activity against human LXFL 529 cells assessed as reduction in cell viability by measuring bliss sum score incubated for 72 hrs in presence of docetaxel by CellTiter-Glo cell vaibility assay", "assay_type": "functional"}, "[10]": {"assay": "Antagonistic antiproliferative activity against […] (unknown origin) cells assessed as reduction in cell viability by measuring bliss sum score incubated for 72 hrs in presence of docetaxel by CellTiter-Glo cell vaibility assay", "assay_type": "functional"}}, "note": "Calls of active or inactive are those of the source. The rule behind the calls is not given here.", "data": [{"compound": "Cc1c(-c2ccc(N3CCc4cccc(C(=O)Nc5nc6ccccc6s5)c4C3)nc2C(=O)O)cnn1CC12CC3CC(CC(C3)C1)C2", "values": [{"measurement": "inhibition in vivo at 25 mg/kg", "setting": "MDA-MB-231", "value": 55, "unit": "%"}, {"measurement": "TGI", "setting": "NCI-H747 [1]", "value": 50, "unit": "%"}, {"measurement": "Activity", "setting": "[2]", "value": "Non-Toxic"}, {"measurement": "Activity", "setting": "[3]", "value": "< 9", "unit": "%"}, {"measurement": "Activity", "setting": "NCI-H747 [4]", "value": 33, "unit": "%"}]}, {"compound": "CC1(C)CCC(c2ccc(Cl)cc2)=C(CN2CCN(c3ccc(C(=O)NS(=O)(=O)c4ccc(N[C@H](CCN5CCOCC5)CSc5ccccc5)c(S(=O)(=O)C(F)(F)F)c4)cc3)CC2)C1", "note": "[NAVITOCLAX]", "values": [{"measurement": "Activity", "setting": "ZR-75-1 [5]", "value": "Active"}, {"measurement": "Activity", "setting": "ZR-75-1 [6]", "value": "Active"}, {"measurement": "Activity", "setting": "ZR-75-1 [7]", "value": "Active"}, {"measurement": "Activity", "setting": "MDA-MB-453", "value": "Active"}, {"measurement": "Activity", "setting": "BT-474", "value": "Active"}, {"measurement": "Activity", "setting": "SK-BR-3", "value": "Active"}, {"measurement": "Activity", "setting": "HCC38", "value": "Active"}, {"measurement": "Activity", "setting": "MDA-MB-175-VII", "value": "Active"}]}, {"compound": "CN(C)CC#Cc1ccc(OCCCc2sc(N3CCc4cccc(C(=O)Nc5nc6ccccc6s5)c4C3)nc2C(=O)O)c(F)c1", "note": "[A-1155463]", "values": [{"measurement": "Activity", "setting": "NCI-H146 [8]", "value": "Active"}, {"measurement": "Activity", "setting": "NCI-H146 [9]", "value": "Active"}, {"measurement": "Activity_index", "setting": "LXFL 529", "value": 734}, {"measurement": "Activity_index", "setting": "[10]", "value": -269}]}]}
